From ChEMBL document CHEMBL1667864, “Synthesis and biological assay of 4-aryl-6-chloro-quinoline derivatives as novel non-nucleoside anti-HBV agents” (Bioorg Med Chem, 2011)

Assays:
[1] = test system: Hepatitis B virus; assay: Antiviral activity against HBV infected in human HepG 2.215 cells assessed as inhibition of DNA replication by RT-PCR analysis; assay type: functional, organism-based; details: HepG2.2.15
In short: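 HepG 2.2.15 cells were seeded at 5 × 10⁵ per well, with medium changed every 2 days. After 6 days, compounds were added and fresh medium was fed every other day for another 6 days. Total DNA was isolated from collected cells, and HBV DNA was quantified by real-time PCR. IC₅₀ is the concentration giving 50% inhibition of HBV DNA replication.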

[2] = Cytotoxicity against human HepG2(2.2.15) cells; assay type: cell-based
[3] = test system: Hepatitis B virus; assay: Antiviral activity against HBV infected in human HepG 2.215 cells assessed as inhibition of HBeAg secretion by ELISA; assay type: functional, organism-based; details: HepG2.2.15
[4] = Selectivity index, CC50 for human HepG 2.215 cells to IC50 for HBV infected in human HepG 2.215 cells assessed as inhibition of HBeAg secretion; assay type: functional
In short: (§1)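 SI calculated as CC₅₀ (concentration killing 50% of HepG 2.2.15 cells) divided by IC₅₀ (50% inhibition of HBV DNA replication, HBeAg or HBsAg secretion).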

[5] = Selectivity index, CC50 for human HepG 2.215 cells to IC50 for HBV infected in human HepG 2.215 cells assessed as inhibition of HBsAg secretion; assay type: functional; in short: as §1
[6] = test system: Hepatitis B virus; assay: Antiviral activity against HBV infected in human HepG 2.215 cells assessed as inhibition of HBsAg secretion by ELISA; assay type: functional, organism-based; details: HepG2.2.15
[7] = Selectivity index, CC50 for human HepG 2.215 cells to IC50 for HBV infected in human HepG 2.215 cells assessed as inhibition of DNA replication; assay type: functional; in short: as §1

IC50 [1] [µM]	IC50 [3] [µM]	IC50 [6] [µM]	SMILES	CC50 [2] [µM]	Selectivity Index [4]	Selectivity Index [5]	Selectivity Index [7]
42.8	> 1170	18.8	CC(C)(C)[Si](OCCc1c(N2CCNCC2)nc2ccc(Cl)cc2c1-c1ccccc1Cl)(c1ccccc1)c1ccccc1	< 18.8	<1	<1	<4.43
> 1560	767	454	CC(C)(C)[Si](OCCc1c(OS(=O)(=O)C(F)(F)F)nc2ccc(Cl)cc2c1-c1ccccc1Cl)(c1ccccc1)c1ccccc1	> 1560	2	>3.4	
8.3	111	37.7	OCCc1c(Nn2nnc3ccccc32)nc2ccc(Cl)cc2c1-c1ccccc1Cl	82.4	<1	2.2	10
> 5	> 5	> 5	OCCc1c(N2CCNCC2)nc2ccc(Cl)cc2c1-c1ccccc1Cl	< 5	<1	<1	
6.7	> 969	> 969	CC(C)(C)[Si](OCCc1c(N2CCCCC2)nc2ccc(Cl)cc2c1-c1ccccc1Cl)(c1ccccc1)c1ccccc1	> 969			>143.7
4.4	> 1250	> 1250	CC(C)(C)[Si](OCCc1c(Nn2nnc3ccccc32)nc2ccc(Cl)cc2c1-c1ccccc1Cl)(c1ccccc1)c1ccccc1	> 1250			>284.5
> 1870	> 1870	> 1870	CC(C)(C)[Si](OCCc1c(OCc2c(F)cccc2F)nc2ccc(Cl)cc2c1-c1ccccc1Cl)(c1ccccc1)c1ccccc1	> 1870			
151	50	37.5	OCCc1c(N2CCCCC2)nc2ccc(Cl)cc2c1-c1ccccc1Cl	155	3.1	4.1	1
> 1200	> 1200	> 1200	CC(C)(C)[Si](OCCc1c(N2CCOCC2)nc2ccc(Cl)cc2c1-c1ccccc1Cl)(c1ccccc1)c1ccccc1	> 1200			
> 1030	> 1030	> 1030	CC(C)(C)[Si](OCCc1c(OCc2c(Cl)cccc2Cl)nc2ccc(Cl)cc2c1-c1ccccc1Cl)(c1ccccc1)c1ccccc1	> 1030			
17.7	12.2	18.2	OCCc1c(OCc2c(Cl)cccc2Cl)nc2ccc(Cl)cc2c1-c1ccccc1Cl	38.5	3.2	2.1	2.2
> 1590	> 1590	323	OCCc1c(N2CCOCC2)nc2ccc(Cl)cc2c1-c1ccccc1Cl	> 1590		>4.9	

The remaining lines, values behind:

SMILES	IC50 [1] [µM]	IC50 [3] [µM]	IC50 [6] [µM]	CC50 [2] [µM]	Selectivity Index [4]	Selectivity Index [5]	Selectivity Index [7]
CS(=O)(=O)OCCc1c(Cl)nc2ccc(Cl)cc2c1-c1ccccc1Cl	> 882	647	1020	882	>1.4	<1	
O=c1[nH]c2ccc(Cl)cc2c(-c2ccccc2Cl)c1CCO	72.1	340	70.2	388	1.1	5.5	5.4
COc1nc2ccc(Cl)cc2c(-c2ccccc2Cl)c1CCO	6.9	> 2710	66.3	141	<1	2.1	20.5
OCCc1c(Cl)nc2ccc(Cl)cc2c1-c1ccccc1Cl	9.8	11.3	45.3	42.5	3.8	<1	4.3
[N-]=[N+]=NCCc1c(Cl)nc2ccc(Cl)cc2c1-c1ccccc1Cl	16.6	> 2510	> 2510	> 2510			>151.4
C[C@H](Cn1cnc2c(N)ncnc21)OCP(=O)(O)O [TENOFOVIR ANHYDROUS]	0.54		1450	> 1740	>1.5	>1.2	>3222
[N-]=[N+]=NCCc1c(N=[N+]=[N-])nc2ccc(Cl)cc2c1-c1ccccc1Cl	4.5	> 2480	> 2480	> 2480			>551.2
CS(=O)(=O)OCCc1c(OS(C)(=O)=O)nc2ccc(Cl)cc2c1-c1ccccc1Cl	6.8	367	16.5	804	2.2	48.6	118.2
CC(=O)OCCc1c(Cl)nc2ccc(Cl)cc2c1-c1ccccc1Cl	6.1	70.9	147	116	<1	<1	19.1
ClCCc1c(Cl)nc2ccc(Cl)cc2c1-c1ccccc1Cl	19	> 1400	> 1400	> 1400			>73.8
OCCc1c(OCc2c(F)cccc2F)nc2ccc(Cl)cc2c1-c1ccccc1Cl	4.8	1630	43.5	109	<1	2.5	22.7
